# Laboratory results published in paper PMC10246574 (International Journal of Nanomedicine, 2023).
# Legend:
# [1] = tested on: chorio-allantoic membrane of fertilized hen's eggs; assay: Hen's egg chorio-allantoic membrane; conditions: for irritation score (IS): 30 µL applied, observed 300 s; for irritation category: from IS
# Method in brief: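 Fertilized hen's eggs (7–10 days) incubated at 37.5 ± 0.5 °C and 62.5 ± 7.5% humidity with rotation. Shell over the air cell opened, membrane moistened with saline and removed. 30 µL sample applied to the CAM. First hemorrhage, vascular lysis and coagulation timed over 300 s; IS = [(301−h)×5]/300 + [(301−l)×7]/300 + [(301−c)×9]/300. CAM also imaged at 0, 5 and 60 min. Controls: 1% w/v SLS and normal saline.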
# [2] = tested on: rabbit skin; conditions: rabbits, ref Acid (1987) [48], cited from earlier work
# [3] = Cytotoxicity by MTT assay in HaCaT cells; type: cell-based; conditions: human, HaCaT cells (immortalized epidermal keratinocytes)
# Method in brief: (§1)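 Thawed cells grown in DMEM with 10% v/v fetal calf serum, 1 mM L-glutamine, penicillin and streptomycin at 37 °C, 5% CO2. Seeded at 3 × 10^5 (HaCaT) or 3.5 × 10^5 (Hs68) cells/well for 24 h. Treated with oil at 0–100 µg/mL for 48 h. MTT (5 mg/mL solution) added for 4 h; formazan dissolved in DMSO; A578 and A630.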
# [4] = Cytotoxicity by MTT assay in Hs68 cells; type: cell-based; conditions: human, Hs68 cells (foreskin fibroblasts)
# Method in brief: as §1
# [5] = tested on: human skin; conditions: daily application under occlusive patch, human volunteers; cited from earlier work
Compound,irritation score (IS) [1],irritation category [1],primary irritation index (PII) ([2]; single insult occlusive patch test),"erythema ([2]; oleic acid after 24 h, palmitic acid after 2–24 h)",IC20 at 48 h [3],"viability at 48 h, 100 µg/mL [3]",IC20 at 48 h [4],"viability at 48 h, 100 µg/mL [4]",irritation of human skin [5],irritation signs on CAM after 60 min of exposure ([1]; 60 min)
"CCCCCCCCCCCCOS(=O)(=O)[O-].[Na+] [SLS, sodium lauryl sulphate]",12.5 ± 0.3,severe irritation,–,–,–,–,–,–,–,–
CCCCCCCC/C=C\CCCCCCCC(=O)O [oleic acid],0.0 ± 0.0,no irritant effect,0.5,moderate erythema,100 µg/mL,82.2 ± 6.1%,> 100 µg/mL,> 90%,not found to be irritating,–
CCCCC/C=C\C/C=C\CCCCCCCC(=O)O [linoleic acid],0.0 ± 0.0,no irritant effect,–,–,100 µg/mL,73.8 ± 5.8%,> 100 µg/mL,> 90%,found to produce irritation,–
CCCCCCCCCCCCCCCC(=O)O [palmitic acid],0.0 ± 0.0,no irritant effect,–,–,100 µg/mL,75.9 ± 3.5%,> 100 µg/mL,> 90%,not found to be irritating,vascular lysis was detected
